For 13 compounds, IC50 results are on record in ChEMBL document CHEMBL2016520, “Design, synthesis, molecular docking and biological evaluation of new dithiocarbamates substituted benzimidazole and chalcones as possible chemotherapeutic agents” (Bioorg Med Chem Lett, 2012).

In the assay the test system is Cicer arietinum. Put plainly: Antimitotic activity against chick pea seeds assessed as inhibition of germinating root growth after 7 days. Format: functional, organism-based. The settings on record: 168 h. The method, boiled down:
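Seeds germinated in Petri dishes on filter paper for 7 days, with the paper moistened every 24 h with drug solution. One dish held DMSO as control and one held cisplatin as the standard. Radicle length was measured in cm on day 7, and percent growth inhibition was calculated against the mean of the DMSO-treated control.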
As a reminder, the IC50 is the concentration needed to halve the response being measured. `O=C(CC(SC(=S)N1CCCC1)c1ccccc1)c1ccccc1` (stereo not drawn): the IC50 came out at 1.67 µM.

Take `CN(C)C(=S)SC(CC(=O)c1ccccc1)c1ccccc1` (stereo not drawn): the IC50 was found to be 2.43 µM.

As to `CCCNC(=S)SCc1nc2ccccc2[nH]1`, the IC50 stood at 2.29 µM.

In the case of `CCN(CC)C(=S)SCc1nc2ccccc2[nH]1`, the half-inhibitory concentration (IC50) came to 1.86 µM.

As for `S=C(SCc1nc2ccccc2[nH]1)N1CCCC1`, the IC50 amounted to 1.8 µM.

As for `O=C(CC(SC(=S)Nc1nc2ccccc2s1)c1ccccc1)c1ccccc1` (stereo not drawn), the IC50 is 1.52 µM.

Consider `O=C(CC(SC(=S)N1CCCCC1)c1ccccc1)c1ccccc1` (stereo not drawn), for which the IC50 stood at 1.85 µM.

Take `S=C(SCc1nc2ccccc2[nH]1)N1CCCCC1`: the IC50 is 1.66 µM.

Turning to `CN(C)C(=S)SCc1nc2ccccc2[nH]1`, the IC50 was found to be 2.12 µM.

As for `O=C(CC(SC(=S)N1CCOCC1)c1ccccc1)c1ccccc1` (stereo not drawn), the IC50 stood at 1.65 µM.

With `CCN(CC)C(=S)SC(CC(=O)c1ccccc1)c1ccccc1` (stereo not drawn), the IC50 was 1.84 µM.

For `CCCCNC(=S)SCc1nc2ccccc2[nH]1`, the IC50 amounted to 2.11 µM.

For `S=C(SCc1nc2ccccc2[nH]1)N1CCOCC1`, the IC50 was 1.89 µM.
